From publication PMC12399198 (Acta Pharmaceutica Sinica. B, 2025)
Peptide text beside a SMILES is read from it. * marks the point of attachment. Cbz = O=C(OCc1ccccc1)*

What was measured:
[1] = system: OVA-induced AR mouse model; test: OVA-induced AR mouse model; assay type: in vivo; conditions: OVA-induced AR mice
Summary of the method: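 Male C57BL/6 mice, 6 weeks old, sensitised i.p. with OVA/alum (1:1) weekly for 3 weeks. Then challenged i.n. with OVA 2 mg/20 µL daily for 7 days. Test compound given i.n. at 0, 5, 10 or 20 mg/kg in 5% DMSO/45% PEG400/50% PBS, once daily, 6 h before each challenge; dexamethasone 1 mg/kg as reference. Sneezes and nasal rubs counted blinded for 10 min, starting 10 min after challenge; n = 8.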

Keap1 = Keap1 (Homo sapiens, UniProt Q14145); test: Keap1 degradation in MDA-MB-231 cells; assay type: cell-based; conditions: 24 h, dose-dependent
Keap1, sequence (Q14145 whole entry): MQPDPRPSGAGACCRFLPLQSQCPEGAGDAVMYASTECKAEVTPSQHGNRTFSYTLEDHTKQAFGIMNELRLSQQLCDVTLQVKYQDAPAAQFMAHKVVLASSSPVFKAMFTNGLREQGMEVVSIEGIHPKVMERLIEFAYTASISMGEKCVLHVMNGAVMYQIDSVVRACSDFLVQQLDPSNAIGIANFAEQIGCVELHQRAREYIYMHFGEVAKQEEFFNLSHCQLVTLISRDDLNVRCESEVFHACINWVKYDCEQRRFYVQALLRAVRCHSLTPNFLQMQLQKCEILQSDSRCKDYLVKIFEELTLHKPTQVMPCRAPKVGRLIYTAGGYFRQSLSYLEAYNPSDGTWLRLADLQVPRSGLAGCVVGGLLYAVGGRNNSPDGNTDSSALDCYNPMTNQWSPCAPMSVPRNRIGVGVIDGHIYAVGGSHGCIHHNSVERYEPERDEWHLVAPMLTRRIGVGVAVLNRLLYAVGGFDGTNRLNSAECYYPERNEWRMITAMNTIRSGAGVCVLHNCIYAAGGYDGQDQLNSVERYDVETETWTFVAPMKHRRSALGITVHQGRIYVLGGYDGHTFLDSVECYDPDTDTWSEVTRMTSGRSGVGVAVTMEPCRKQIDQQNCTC

## C[C@@H]1C[C@H]2[C@@H]3CCC4=CC(=O)C=C[C@]4(C)[C@@]3(F)[C@@H](O)C[C@]2(C)[C@@]1(O)C(=O)CO [DEX, Dexamethasone]
[1]; i.n. daily for 7 days, 8 at 5, 10, 20 mg/kg, DEX 1 mg/kg
  allergic nasal symptoms (number of nasal rubbing and sneezing every 10 min): decreased
[1]; DEX or high dose of 8
  CD45+ cells in nasal mucosa (IHC staining): reduced
  eosinophil infiltration within the nasal mucosa (Giemsa staining): significantly reduced

## CC(C)C[C@@H](C=O)NC(=O)[C@H](CC(C)C)NC(=O)[C@H](CC(C)C)NC(=O)OCc1ccccc1 [MG132] (Cbz-Leu-Leu-Leu-aldehyde)
Keap1
  effect on Keap1 levels: decreasing Keap1 levels
